# Source: ChEMBL document CHEMBL5724801, “EUbOPEN Chemogenomics Library - Multiplex” (2024)
# “And” between values parts separate entries of the source, which are not always exact repeats. Equal values may be shown once.
# Test system: U2OS
# Experiment: Multiplex assay against U2OS
# Assay type: toxicity, cell-based
# Settings: human
# Outline: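 Four dyes were applied at seeding to live cells: Hoechst33342, BioTracker Green Microtubule Cytoskeleton Dye, MitoTracker Red and Annexin V Alexa Fluor 680. Imaging after compound addition used a CQ1 microscope at 37°C and 5% CO2. CellPathfinder machine-learning gating then sorted cells into Hoechst high-intensity objects or normal cells, normal cells into healthy, pyknosed or fragmented nuclei, and pyknosed cells into mitotic or apoptotic, with tubulin, mitochondrial-mass and membrane-permeability phenotypes given as per cents of healthy-nucleus cells.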
# [1] = 12 h, 1 µM, compound concentration 1 uM
# [2] = 12 h, 10 µM, compound concentration 10 uM
# [3] = 24 h, 1 µM, compound concentration 1 uM
# [4] = 24 h, 10 µM, compound concentration 10 uM
# [5] = 48 h, 1 µM, compound concentration 1 uM
# [6] = 48 h, 10 µM, compound concentration 10 uM
compound,measurement,setting,value
Cc1ccc(OCC(O)C(C)NC(C)C)c2c1CCC2.Cl (stereo not given),Population Apoptotic (%),[1],63% and 90%
same,Population Fragmented Nuclei (%),[1],19% and 11%
same,Population Healthy Nuclei (%),[1],66% and 79%
same,Population Hoechst High Intensity Objects (%),[1],2% and 1%
same,Population Membrane Permeable-Phenotype (%),[1],8% and 7%
same,Population Mitochondria Different-Phenotype (%),[1],3% and 2%
same,Population Normal (%),[1],97% and 98%
same,Population Pyknosed Nuclei (%),[1],13% and 8%
same,Population Tubulin-Different-Phenotype (%),[1],4% and 2%
same,Total Cell Count,[1],222 and 129
same,Population Apoptotic (%),[2],61% and 80%
same,Population Fragmented Nuclei (%),[2],30% and 11%
same,Population Healthy Nuclei (%),[2],52% and 81%
same,Population Hoechst High Intensity Objects (%),[2],5% and 0%
same,Population Membrane Permeable-Phenotype (%),[2],14% and 9%
same,Population Mitochondria Different-Phenotype (%),[2],17% and 22%
same,Population Mitotic Cells (%),[2],38% and 20%
same,Population Normal (%),[2],94% and 99%
same,Population Pyknosed Nuclei (%),[2],16% and 7%
same,Population Tubulin-Different-Phenotype (%),[2],8% and 9%
same,Total Cell Count,[2],215 and 137
same,Population Apoptotic (%),[3],88% and 93%
same,Population Fragmented Nuclei (%),[3],14% and 15%
same,Population Healthy Nuclei (%),[3],75% and 73%
same,Population Hoechst High Intensity Objects (%),[3],0% and 1%
same,Population Membrane Permeable-Phenotype (%),[3],5% and 3%
same,Population Mitochondria Different-Phenotype (%),[3],3% and 5%
same,Population Mitotic Cells (%),[3],11% and 6%
same,Population Normal (%),[3],100% and 98%
same,Population Pyknosed Nuclei (%),[3],10%
same,Population Tubulin-Different-Phenotype (%),[3],4% and 0%
same,Total Cell Count,[3],255 and 155
same,Population Apoptotic (%),[4],82% and 92%
same,Population Fragmented Nuclei (%),[4],26% and 14%
same,Population Healthy Nuclei (%),[4],56% and 77%
same,Population Hoechst High Intensity Objects (%),[4],3% and 2%
same,Population Membrane Permeable-Phenotype (%),[4],10% and 12%
same,Population Mitochondria Different-Phenotype (%),[4],17% and 11%
same,Population Mitotic Cells (%),[4],17% and 7%
same,Population Normal (%),[4],96% and 97%
same,Population Pyknosed Nuclei (%),[4],17% and 8%
same,Population Tubulin-Different-Phenotype (%),[4],4% and 6%
same,Total Cell Count,[4],230 and 172
same,Population Apoptotic (%),[5],88% and 80%
same,Population Fragmented Nuclei (%),[5],14% and 20%
same,Population Healthy Nuclei (%),[5],73% and 69%
same,Population Hoechst High Intensity Objects (%),[5],0% and 2%
same,Population Membrane Permeable-Phenotype (%),[5],6% and 5%
same,Population Mitochondria Different-Phenotype (%),[5],4% and 3%
same,Population Mitotic Cells (%),[5],11% and 20%
same,Population Normal (%),[5],99% and 97%
same,Population Pyknosed Nuclei (%),[5],12% and 10%
same,Population Tubulin-Different-Phenotype (%),[5],3% and 2%
same,Total Cell Count,[5],377 and 202
same,Population Apoptotic (%),[6],82% and 77%
same,Population Fragmented Nuclei (%),[6],23% and 15%
same,Population Healthy Nuclei (%),[6],63% and 73%
same,Population Hoechst High Intensity Objects (%),[6],4% and 0%
same,Population Membrane Permeable-Phenotype (%),[6],12% and 7%
same,Population Mitochondria Different-Phenotype (%),[6],12% and 4%
same,Population Mitotic Cells (%),[6],17% and 22%
same,Population Normal (%),[6],95% and 99%
same,Population Pyknosed Nuclei (%),[6],13% and 11%
same,Population Tubulin-Different-Phenotype (%),[6],6% and 3%
same,Total Cell Count,[6],306 and 246
COc1cc(OC2CCN(C(C)=O)CC2)ccc1C(=O)N1CCC(N2C(=O)OCc3ccccc32)CC1,Population Apoptotic (%),[1],50% and 66%
same,Population Fragmented Nuclei (%),[1],22% and 20%
same,Population Healthy Nuclei (%),[1],67% and 69%
same,Population Hoechst High Intensity Objects (%),[1],0%
same,Population Membrane Permeable-Phenotype (%),[1],5% and 11%
same,Population Mitochondria Different-Phenotype (%),[1],3% and 7%
same,Population Mitotic Cells (%),[1],50% and 33%
same,Population Normal (%),[1],99%
same,Population Pyknosed Nuclei (%),[1],9%
same,Population Tubulin-Different-Phenotype (%),[1],3% and 8%
same,Total Cell Count,[1],233 and 130
same,Population Apoptotic (%),[2],72% and 87%
same,Population Fragmented Nuclei (%),[2],23% and 13%
same,Population Healthy Nuclei (%),[2],62% and 77%
same,Population Hoechst High Intensity Objects (%),[2],6% and 1%
same,Population Membrane Permeable-Phenotype (%),[2],18% and 21%
same,Population Mitochondria Different-Phenotype (%),[2],6% and 10%
same,Population Mitotic Cells (%),[2],27% and 12%
same,Population Normal (%),[2],93% and 98%
same,Population Pyknosed Nuclei (%),[2],13% and 9%
same,Population Tubulin-Different-Phenotype (%),[2],12% and 13%
same,Total Cell Count,[2],228 and 85
same,Population Apoptotic (%),[3],82% and 76%
same,Population Fragmented Nuclei (%),[3],20% and 22%
same,Population Healthy Nuclei (%),[3],71% and 68%
same,Population Hoechst High Intensity Objects (%),[3],1%
same,Population Membrane Permeable-Phenotype (%),[3],3% and 7%
same,Population Mitochondria Different-Phenotype (%),[3],2% and 5%
same,Population Mitotic Cells (%),[3],17% and 23%
same,Population Normal (%),[3],98%
same,Population Pyknosed Nuclei (%),[3],8%
same,Population Tubulin-Different-Phenotype (%),[3],2% and 3%
same,Total Cell Count,[3],288 and 163
same,Population Apoptotic (%),[4],81% and 71%
same,Population Fragmented Nuclei (%),[4],21% and 12%
same,Population Healthy Nuclei (%),[4],60% and 80%
same,Population Hoechst High Intensity Objects (%),[4],5% and 2%
same,Population Membrane Permeable-Phenotype (%),[4],9% and 10%
same,Population Mitochondria Different-Phenotype (%),[4],9% and 3%
same,Population Mitotic Cells (%),[4],18% and 28%
same,Population Normal (%),[4],94% and 97%
same,Population Pyknosed Nuclei (%),[4],18% and 7%
same,Population Tubulin-Different-Phenotype (%),[4],4% and 6%
same,Total Cell Count,[4],250 and 99
same,Population Apoptotic (%),[5],80% and 65%
same,Population Fragmented Nuclei (%),[5],17% and 23%
same,Population Healthy Nuclei (%),[5],77% and 66%
same,Population Hoechst High Intensity Objects (%),[5],3%
same,Population Membrane Permeable-Phenotype (%),[5],3% and 10%
same,Population Mitochondria Different-Phenotype (%),[5],1% and 5%
same,Population Mitotic Cells (%),[5],19% and 35%
same,Population Normal (%),[5],96%
same,Population Pyknosed Nuclei (%),[5],5% and 9%
same,Population Tubulin-Different-Phenotype (%),[5],2% and 4%
same,Total Cell Count,[5],388 and 213
same,Population Apoptotic (%),[6],81% and 100%
same,Population Fragmented Nuclei (%),[6],19% and 17%
same,Population Healthy Nuclei (%),[6],66% and 78%
same,Population Hoechst High Intensity Objects (%),[6],5% and 1%
same,Population Membrane Permeable-Phenotype (%),[6],5% and 14%
same,Population Mitochondria Different-Phenotype (%),[6],4% and 6%
same,Population Mitotic Cells (%),[6],18% and 0%
same,Population Normal (%),[6],95% and 98%
same,Population Tubulin-Different-Phenotype (%),[6],3% and 8%
same,Total Cell Count,[6],320 and 130
